# The list is not random: actives were taken first. Their share in the collection is about 0.62%.
# MDM2 E3 inh: inhibitors of human Mdm2 E3 ubiquitin ligase; cell-based MDM2 ubiquitination luciferase reporter, 2 h; 0 = plate control, 100 = twice control, blank-subtracted; actives 0.11% (n = 210,000); Q00987; signal enhancement, % at 5 µM; AID 1230;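 active means signal enhancement of 30% or more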;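 further: luminescence tracks abundance of the self-degrading MDM2-luciferase fusion protein; higher signal means inhibition of MDM2 E3 ligase activity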
#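 Assay system: mammalian cells stably expressing self-ubiquitinating, self-degrading MDM2 E3–luciferase fusion. Quantity: 2000 cells in each well. Medium: DMEM culture medium. Compound dosing: single-point 5 µM. Timing: cell settling 4 h, compound treatment 2 h, both 37 °C. Technique: luciferase luminescence. Read-out basis: percent signal gain over controls, blank-subtracted. Benchmarks: plate controls and plate blanks.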
# Arbovirus inh: blocks arbovirus infection. arbovirus infection cell-based antiviral screen. inhibition, % at 10 µM. actives 0.37% (n = 200,000). AID 1251; in the data active means inhibition above about 30%
# Rad51 HR inh: blocks human Rad51 in homologous recombination; Q06609; hRad51 DNA strand exchange, fluorescence dequenching; inhibition, % at 10 µM; actives 0.085% (n = 200,000); AID 1385;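 active means inhibition above 40% at the single screening dose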
#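 material = hRad51 filaments on single-stranded DNA | timing = filaments 15 min 37 °C, then compound 30 min | signal = FRET fluorescence dequenching, excitation 485 nm, emission 520 nm | benchmarks = control wells and blank wells on each plate | evaluation = percent inhibition relative to plate controls and blanks | compound = 10 µM final, single point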
# ABCB1 inh: inhibitors of human ABCB1 transporter, ABCG2 counter-screen. P08183. CCRF-Adr cells, JC-1 efflux, flow cytometry. inhibition, % at 6.6 µM. actives 0.067% (n = 190,000). AID 1326; in the data active means inhibition above about 40%;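 further: higher value means more JC-1 retained so stronger ABCB1 efflux block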
# ABCG2 inh: human ABCG2 inhibition, ABCB1 as counter-screen | Q9UNQ0 | IgMXP3 cells, JC-1 efflux, flow cytometry | inhibition, % at 6.6 µM | actives 0.1% (n = 190,000);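 active means inhibition above 80%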
# Target sequence (Q9UNQ0 whole entry, looked up): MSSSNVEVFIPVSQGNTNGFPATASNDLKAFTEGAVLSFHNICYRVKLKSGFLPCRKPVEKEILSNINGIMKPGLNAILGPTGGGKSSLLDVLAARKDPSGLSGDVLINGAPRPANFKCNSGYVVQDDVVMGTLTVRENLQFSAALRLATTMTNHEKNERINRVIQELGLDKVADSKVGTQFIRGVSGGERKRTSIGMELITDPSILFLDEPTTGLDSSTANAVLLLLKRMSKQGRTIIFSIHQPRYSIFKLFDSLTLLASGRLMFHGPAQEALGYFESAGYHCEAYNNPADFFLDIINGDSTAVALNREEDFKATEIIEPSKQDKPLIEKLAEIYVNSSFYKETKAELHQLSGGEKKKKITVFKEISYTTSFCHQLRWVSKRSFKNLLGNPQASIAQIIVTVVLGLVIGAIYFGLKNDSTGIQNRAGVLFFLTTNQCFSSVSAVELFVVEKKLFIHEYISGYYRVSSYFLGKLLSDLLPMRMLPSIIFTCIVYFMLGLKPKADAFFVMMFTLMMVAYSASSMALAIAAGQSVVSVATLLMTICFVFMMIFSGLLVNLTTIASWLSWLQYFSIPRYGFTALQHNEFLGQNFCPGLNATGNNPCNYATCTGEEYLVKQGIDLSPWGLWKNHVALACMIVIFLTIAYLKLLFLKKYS
#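 Read-out basis: Efflux inhibition in percent versus controls | Test system: ABCG2 IgMXP3 and barcoded ABCB1 CCRF-Adr cell mix | Quantity: 3 million cells/mL in well | Schedule: 10 min at 25 °C | Control set: Nicardipine as high control, DMSO as low control | Reagent: JC-1 as fluorescent efflux pump substrate | Signal: Flow cytometry of retained JC-1 fluorescence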
# Hits are given with their value; . = inactive; / = no result given.
SMILES,MDM2 E3 inh,Arbovirus inh,Rad51 HR inh,ABCB1 inh,ABCG2 inh
O=C(Nc1sc2c(c1C(=O)O)CCCCC2)c1ccccc1F,.,38.2,.,.,.
COc1ccccc1-n1c(C)cc(/C=C2/C(=N)N3C(=NC2=O)SN=C3S(C)(=O)=O)c1C,.,35.5,.,.,.
CCN(CC)c1ccc(/C=C2\C(=O)c3ccc(C(=O)O)cc3C2=O)cc1,78.7,.,.,88.2,134.6
O=C(CN1CCN(c2ncccn2)CC1)N1CCCC1,.,.,.,.,.
Cc1cc(/C=C2/C(=N)N3C(=NC2=O)SN=C3S(C)(=O)=O)c(C)n1-c1ccc(F)cc1,.,37.1,.,.,.
COc1ccc(-c2c3c(cc(C)[n+]2[O-])oc2ccc(OC)cc23)cc1,.,40,.,.,.
Fc1ccccc1N1CCN(Cc2nc(-c3ccc(Cl)cc3Cl)no2)CC1,.,31,.,.,.
COc1ccccc1NC(=O)CN1CCC(n2nnc3cc(F)ccc32)CC1,.,.,.,.,.
Cc1ccc2cc(C3CC(c4ccco4)=NN3S(=O)(=O)c3ccccc3)c(Cl)nc2c1 (configuration not stated),.,37,.,.,.
Cc1ccc2c(c1)c1ccc3c(c1n2C)C(=O)C=CC3=O,40.0,/,.,/,/
O=C(Nc1nc(-c2ccccc2)cs1)c1cccs1,.,74,.,.,.
COC(=O)c1ccccc1NC(=S)N(Cc1ccc2c(c1)OCO2)Cc1cc2ccc(OC)cc2[nH]c1=O,.,.,/,.,.
CN1CCN(S(=O)(=O)c2ccc(NC(=S)NC(=O)c3ccccc3)cc2)CC1,.,.,.,.,.
Cc1cc(C)c2nc3nc(C)c(C)cc3c(N)c2c1,.,.,/,.,.
O=C(Nc1ccc2c(c1)OCO2)C1CCN(C(=O)c2ccc(Br)cc2)CC1,.,.,41,.,.
COc1ccc2oc3cc(C)[n+]([O-])c(-c4ccc(C)cc4)c3c2c1,.,46,.,.,.
CCc1ccc(C2=CC(c3cc(Br)ccc3F)n3ncnc3N2)cc1 (configuration not stated),.,62,.,.,.
CCN(CC)CCCN=Cc1c(O)n(-c2ccccc2C)c(=O)c2ccccc12,.,/,.,/,/
CCc1nn2c(N)c(/C=C3\C=Nc4ccccc43)c(=O)nc2s1,.,31.1,.,.,.
O=C(Nc1ccncc1)Nc1ccncc1,40.7,.,.,.,.
Cc1nc([N+](=O)[O-])c(C(=O)OCc2cccc(Br)c2)n1C,.,.,.,.,.
Nc1nc2ccccc2n1/N=C/c1ccc(-c2ccccc2)o1,.,39,/,.,.
Cc1cc(C)c2cc(CN(Cc3cccnc3)C(=O)c3ccc(F)cc3)c(Cl)nc2c1,.,91,.,.,.
CCOCc1cc(=O)[nH]c(SC)n1,/,/,.,/,/
N=C1C(c2nc3ccccc3[nH]2)=C(O)CN1c1ccccc1,41,.,.,.,.
SMILES,MDM2 E3 inh,Arbovirus inh,Rad51 HR inh,ABCB1 inh,ABCG2 inh
CCOC(=O)c1c(NC(=O)C2CCCO2)sc2c1CCC2 (configuration not stated),.,.,.,.,.
O=C(CCn1c(=O)sc2ccccc21)NCCCn1ccnc1,.,30,.,.,.
O=C(OC1C[C@@H]2CC3C[C@H](C1)N2CC3=O)c1c[nH]c2ccccc12 (some centres not stated),/,/,.,/,/
Cc1ccc(S(=O)(=O)N2CCN(c3nccnc3C#N)CC2)cc1,.,/,/,/,/
Cc1ccc(C(=O)O)cc1-c1ccc(/C=C2/NC(=O)N(c3ccccc3)C2=O)o1,.,39.9,.,.,.
Cc1[nH]nc2c1C(=O)CCC2,.,.,85.6,.,.
CC1(c2ccc([N+](=O)[O-])cc2)CC(C)(C)N(C(=O)c2ccccc2)c2ccccc21 (configuration not stated),.,34,.,.,.
Cc1cccc(C)c1-n1cccc1/C=C1/C(=N)N2C(=NC1=O)SN=C2S(C)(=O)=O,.,59,.,.,.
CCN1C/C(=C/c2ccc(OC)c(O)c2)C(=O)/C(=C/c2ccc(OC)c(O)c2)C1,50,.,.,.,.
O=C(CN1CCCCCC1)NCc1ccccc1,.,.,.,.,.
O=C(Nc1sc2c(c1C(=O)O)CCC2)c1ccco1,.,.,.,.,.
CSc1nsc2nc(=O)c(/C=C3\C(C)=Nc4ccc(C)cc43)c(N)n12,.,.,.,.,.
O=C1N=C(N2CCOCC2)S/C1=C/c1cc2c(cc1[N+](=O)[O-])OCO2,.,/,.,/,/
COc1ccc(-c2noc(-c3ccccc3-c3ccccc3)n2)cc1OC,.,31,/,.,.
N#Cc1c(-c2ccccc2)nc(SCC(=O)N(c2ccccc2)c2ccccc2)[nH]c1=O,.,33,.,.,.
CN1C(C(=O)NCc2cccc(Br)c2)CC2Cn3c(nc4cc5ccccc5cc43)C21 (configuration not stated),31.4,/,.,/,/
Cc1[nH]nc2c1C(=O)CC(C)(C)C2,.,.,.,.,.
O=C(COC(=O)Cc1ccccc1F)Nc1cccc(S(=O)(=O)NC2=NCCCCC2)c1,.,.,.,.,.
O=C(NC(=S)NCCC1=CCCCC1)c1ccccc1Br,.,37,.,.,.
O=C(Nc1ccc(OC(F)(F)F)cc1)c1[nH]ncc1[N+](=O)[O-],.,30.3,.,.,.
N#C/C(=C\c1ccc(N2CCCCC2)o1)C(=O)Nc1cccc(Br)c1,.,.,.,60.5,121.7
CN1C(C(=O)NCc2cccc(Br)c2)CC2Cn3c(nc4cc(Cl)c(Cl)cc43)C21 (configuration not stated),.,/,.,/,/
Clc1cccc(CSc2ccc(-c3cccnc3)nn2)c1,.,.,.,.,.
COc1ccc(-c2noc(-c3cccnc3)n2)cc1OC,.,.,.,.,.
O=C(O)c1csc(N/N=C/c2ccc(Br)cc2)n1,.,46.1,.,.,.
SMILES,MDM2 E3 inh,Arbovirus inh,Rad51 HR inh,ABCB1 inh,ABCG2 inh
Fc1ccc(Br)cc1C1C=C(c2ccc(Br)cc2)Nc2ncnn21 (configuration not stated),.,71,.,.,.
CCCc1cc(=O)[nH]c(SCC(=O)CSc2nc(CCC)cc(=O)[nH]2)n1,.,.,.,.,.
CCOC(=O)c1sc(NC(=O)C(C)C)c(C#N)c1C,.,.,.,.,.
O=C(O)/C=C/c1cn(Cc2ccccc2)nc1-c1cccnc1,/,/,45,/,/
C=CC[C@@H]1C=C(C)C[C@H](C)C[C@H](OC)[C@H]2O[C@@](O)(C(=O)C(=O)N3CCCC[C@H]3C(=O)O[C@H](/C(C)=C/[C@@H]3CC[C@@H](O)[C@H](OC)C3)[C@H](C)[C@@H](O)CC1=O)[C@H](C)C[C@@H]2OC,/,/,.,/,/
O=C(O)C1=C[C@@H](c2coc3ccccc3c2=O)C[C@@H](OCCCCO)O1,/,.,.,.,.
O=C(Cc1ccc(-n2c(=O)c3ccccc3n(Cc3ccccc3Cl)c2=O)cc1)NCC1CCCO1 (configuration not stated),30.4,.,.,.,.
CCC1=C[C@H]2CN(C1)Cc1c([nH]c3ccccc13)[C@@](C(=O)OC)(c1cc3c(cc1OC)N(C)[C@H]1[C@@](O)(C(=O)OC)[C@H](OC(C)=O)[C@]4(CC)C=CCN5CC[C@]31[C@@H]54)C2,/,/,.,/,/
O=C(O)c1ccccc1C(=O)NCCc1c(C(=O)O)[nH]c2ccc(F)cc12,.,/,.,/,/

# Screening data as filed in PubChem.
